Test results published in ChEMBL document CHEMBL1138502, “Discovery and biological evaluation of novel cyanoguanidine P2X(7) antagonists with analgesic activity in a rat model of neuropathic pain” (J Med Chem, 2009).

Tests used:
[1] = molecular target: T1, P2X purinoceptor 7 (Rattus norvegicus, UniProt Q64663); test: Antagonist activity at rat cloned P2X7 receptor expressed in HEK293 cells assessed as inhibition of calcium flux by FLIPR assay; assay type: functional, cell-based
T1 sequence (Q64663 whole entry): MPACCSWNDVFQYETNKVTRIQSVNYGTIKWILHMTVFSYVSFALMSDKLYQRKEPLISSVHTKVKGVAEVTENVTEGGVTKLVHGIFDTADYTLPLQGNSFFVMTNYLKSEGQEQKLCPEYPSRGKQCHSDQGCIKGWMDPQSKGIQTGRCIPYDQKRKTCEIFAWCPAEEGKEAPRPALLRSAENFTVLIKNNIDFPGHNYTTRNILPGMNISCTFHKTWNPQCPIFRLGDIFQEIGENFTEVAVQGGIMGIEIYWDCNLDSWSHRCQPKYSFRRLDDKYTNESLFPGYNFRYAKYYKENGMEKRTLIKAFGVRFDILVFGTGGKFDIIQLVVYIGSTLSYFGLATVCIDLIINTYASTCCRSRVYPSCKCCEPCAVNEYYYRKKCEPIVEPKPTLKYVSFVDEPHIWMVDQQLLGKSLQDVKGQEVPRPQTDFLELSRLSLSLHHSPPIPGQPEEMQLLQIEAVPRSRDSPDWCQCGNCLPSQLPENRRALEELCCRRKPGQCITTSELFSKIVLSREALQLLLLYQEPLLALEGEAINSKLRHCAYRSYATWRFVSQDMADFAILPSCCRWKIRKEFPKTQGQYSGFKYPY
Outline: (§1)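 Calcium influx read on a fluorometric imaging plate reader with Fluo-4 as the calcium-sensing dye. The P2X7 agonist was benzoylbenzoic ATP (BzATP). pIC50 values are the mean of two experiments unless otherwise indicated; some values are the mean of more than two experiments, with standard deviation shown.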

[2] = molecular target: T2, P2X purinoceptor 7 (Homo sapiens, UniProt Q99572); test: Antagonist activity at human cloned P2X7 receptor expressed in HEK293 cells assessed as inhibition of calcium flux by FLIPR assay; assay type: functional, cell-based; outline: as §1
T2 sequence (Q99572 whole entry): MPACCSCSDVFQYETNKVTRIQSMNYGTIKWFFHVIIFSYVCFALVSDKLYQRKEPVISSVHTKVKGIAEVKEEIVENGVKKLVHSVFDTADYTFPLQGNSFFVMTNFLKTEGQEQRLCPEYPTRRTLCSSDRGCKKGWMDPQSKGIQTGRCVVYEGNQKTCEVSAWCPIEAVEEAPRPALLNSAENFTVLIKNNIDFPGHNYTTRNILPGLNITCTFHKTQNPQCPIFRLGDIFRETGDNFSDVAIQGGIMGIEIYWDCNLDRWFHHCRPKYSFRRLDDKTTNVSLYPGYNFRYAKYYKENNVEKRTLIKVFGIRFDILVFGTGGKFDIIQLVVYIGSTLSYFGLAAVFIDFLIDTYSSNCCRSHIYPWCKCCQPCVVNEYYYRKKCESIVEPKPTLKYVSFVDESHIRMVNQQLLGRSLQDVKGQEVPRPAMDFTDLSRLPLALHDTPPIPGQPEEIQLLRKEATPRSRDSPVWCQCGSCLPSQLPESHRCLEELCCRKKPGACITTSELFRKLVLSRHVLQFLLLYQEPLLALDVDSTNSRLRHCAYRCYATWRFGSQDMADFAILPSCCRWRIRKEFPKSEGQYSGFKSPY

## CC(C)(C)C(NC(=O)Cc1cccc2ccccc12)NC(=NC#N)Nc1cccc2ncccc12 (configuration not stated)
[1]
  IC50: 31.6 nM
[2]
  IC50: 31.6 nM

## COc1ccc(C(=O)NC(N=C(NC#N)Nc2ccccc2C)C(C)(C)C)cc1OC (configuration not stated)
[1]
  IC50: 631 nM
[2]
  IC50: 5010 nM

## CC(C)(C)C(NC(=O)Cc1ccc(C#N)cc1)N/C(=N/C#N)Nc1cccc2ncccc12 (configuration not stated)
[1]
  IC50: 6.31 nM
[2]
  IC50: 39.8 nM

## COc1cc(OC)cc(C(=O)NC(NC(=NC#N)Nc2cccnc2OC)C(C)(Cl)Cl)c1 (configuration not stated)
[1]
  IC50: 20 nM
[2]
  IC50: 50.1 nM

## COc1ccc(CC(=O)NC(N=C(NC#N)Nc2ccc(F)c(F)c2)C(C)(C)C)cc1OC (configuration not stated)
[1]
  IC50: 50.1 nM
[2]
  IC50: 794 nM

## COc1ccc(CC(=O)NC(NC(=NC#N)Nc2c(F)cc(F)cc2F)C(C)(C)C)cc1OC (configuration not stated)
[1]
  IC50: 31.6 nM
[2]
  IC50: 100 nM

## COc1ccc(N/C(=N\C#N)NC(NC(=O)Cc2ccc(OC)c(OC)c2)C(C)(C)C)c(OC)n1 (configuration not stated)
[1]
  IC50: 12.6 nM
[2]
  IC50: 31.6 nM

## COc1ccc(CC(=O)NC(NC(=NC#N)Nc2ccccc2C)C(C)(C)C)cc1OC (stereo in doubt; (-)-13)
[1]
  IC50: 501 nM
[2]
  IC50: 5010 nM

## CCCCCC(=O)NC(N=C(NC#N)Nc1ccccc1C)C(C)(C)C (configuration not stated)
[1]
  IC50: 31.6 nM
[2]
  IC50: 794 nM

## COc1ccc(CC(=O)NC(N/C(=N/C#N)Nc2ccc(F)cc2F)C(C)(C)C)cc1OC (configuration not stated)
[1]
  IC50: 10 nM
[2]
  IC50: 251 nM

## COc1ncccc1NC(=NC#N)NC(NC(=O)c1ccc(Cl)cc1)C(C)(Cl)Cl (configuration not stated)
[1]
  IC50: 50.1 nM
[2]
  IC50: 63.1 nM

## COc1ccc(CC(=O)NC(N/C(=N/C#N)Nc2cccc3cnccc23)C(C)(C)C)cc1OC (configuration not stated)
[1]
  IC50: 31.6 nM
[2]
  IC50: 251 nM

## COc1ccc(CC(=O)NC(N/C(=N/C#N)Nc2ccccc2C)C(C)(C)C)cc1 (configuration not stated)
[1]
  IC50: 31.6 nM
[2]
  IC50: 63.1 nM

## COc1ccc(CC(=O)NC(NC(=NC#N)Nc2cccnc2OC)C(C)(Cl)Cl)cc1OC (configuration not stated)
[1]
  IC50: 7.94 nM
[2]
  IC50: 31.6 nM

## COc1ccc(CC(=O)NC(NC(=S)Nc2ccccc2C)C(Cl)(Cl)Cl)cc1OC (configuration not stated)
[1]
  IC50: 50.1 nM
[2]
  IC50: 100 nM

## COc1ccccc1NC(=NC(NC(=O)Cc1ccc(OC)c(OC)c1)C(C)(C)C)NC#N (configuration not stated)
[1]
  IC50: 25.1 nM
[2]
  IC50: 158 nM

## CC(C)(C)C(NC(=O)CCCc1cccnc1)N/C(=N/C#N)Nc1cccc2ncccc12 (configuration not stated)
[1]
  IC50: 39.8 nM
[2]
  IC50: 100 nM

## COc1ccc(CC(=O)NC(N/C(=N/C#N)Nc2cccc3cccnc23)C(C)(C)C)cc1OC (configuration not stated)
[1]
  IC50: 158 nM
[2]
  IC50: 1580 nM

## COc1ccc(CC(=O)NC(N=C(NC#N)Nc2cccc(C)c2)C(C)(C)C)cc1OC (configuration not stated)
[1]
  IC50: 39.8 nM
[2]
  IC50: 1000 nM

## CSc1ccc(CC(=O)NC(N=C(NC#N)Nc2ccccc2C)C(C)(C)C)cc1 (configuration not stated)
[1]
  IC50: 7.94 nM
[2]
  IC50: 31.6 nM

## COc1ccc(CC(=O)NC(N/C(=N/C#N)Nc2cccc(F)c2F)C(C)(C)C)cc1OC (configuration not stated)
[1]
  IC50: 100 nM
[2]
  IC50: 316 nM

## COc1cc(OC)cc(C(=O)NC(N/C(=N/C#N)Nc2cccnc2C)C(C)(Cl)Cl)c1 (configuration not stated)
[1]
  IC50: 1000 nM
[2]
  IC50: 200 nM

## CSc1ccc(CC(=O)NC(N=C(NC#N)Nc2cccc3ncccc23)C(C)(C)C)cc1 (configuration not stated)
[1]
  IC50: 7.94 nM
[2]
  IC50: 10 nM

## COc1ccc(CC(=O)NC(N/C(=N/C#N)Nc2cccnc2Cl)C(C)(C)C)cc1OC (configuration not stated)
[1]
  IC50: 39.8 nM
[2]
  IC50: 79.4 nM

## COc1ccc(CC(=O)NC(NC(=NC#N)Nc2ccccc2C)C(C)(C)C)cc1OC (single isomer, unassigned; (+))
[1]
  IC50: 12.6 nM
[2]
  IC50: 63.1 nM

## Cc1ccccc1NC(=NC(NC(=O)CCCc1ccccc1)C(C)(C)C)NC#N (configuration not stated)
[1]
  IC50: 25.1 nM
[2]
  IC50: 79.4 nM

## COc1ccc(CCC(=O)NC(N=C(NC#N)Nc2ccccc2C)C(C)(C)C)cc1OC (configuration not stated)
[1]
  IC50: 316 nM
[2]
  IC50: 200 nM

## COc1ccc(CC(=O)NC(NC(=NC#N)Nc2ccccc2Cl)C(C)(C)C)cc1OC (configuration not stated)
[1]
  IC50: 7.94 nM
[2]
  IC50: 63.1 nM

## COc1ccc(NC(=NC#N)NC(NC(=O)c2ccc(Cl)cc2)C(C)(Cl)Cl)c(OC)n1 (configuration not stated)
[1]
  IC50: 10 nM
[2]
  IC50: 50.1 nM

## Cc1ccccc1N/C(=N\C#N)NC(NC(=O)Cc1ccc2c(c1)OCO2)C(C)(C)C (configuration not stated)
[1]
  IC50: 39.8 nM
[2]
  IC50: 50.1 nM

## COc1ccc(CC(=O)NC(N=C(NC#N)Nc2ccc(C)cc2)C(C)(C)C)cc1OC (configuration not stated)
[1]
  IC50: 20 nM
[2]
  IC50: 2000 nM

## COc1ccc(CCCC(=O)NC(N/C(=N/C#N)Nc2cccnc2C)C(C)(C)C)cc1 (configuration not stated)
[1]
  IC50: 100 nM
[2]
  IC50: 50.1 nM

## COc1ccc(CCCC(=O)NC(NC(=NC#N)Nc2ccccc2C)C(C)(C)C)cc1 (configuration not stated)
[1]
  IC50: 31.6 nM
[2]
  IC50: 79.4 nM

## CC(Cl)(Cl)C(NC(=O)c1ccc(Cl)cc1)NC(=NC#N)Nc1cccnc1Cl (configuration not stated)
[1]
  IC50: 126 nM
[2]
  IC50: 63.1 nM

## CSc1ccc(CC(=O)NC(N=C(NC#N)Nc2cccnc2C)C(C)(C)C)cc1 (configuration not stated)
[1]
  IC50: 31.6 nM
[2]
  IC50: 20 nM

## COc1ccc(CC(=O)NC(N=C(NC#N)Nc2cc(F)cc(F)c2)C(C)(C)C)cc1OC (configuration not stated)
[1]
  IC50: 316 nM
[2]
  IC50: 398 nM

## COc1ccc(CC(=O)NC(N=C(NC#N)Nc2ccc(F)cc2)C(C)(C)C)cc1OC (configuration not stated)
[1]
  IC50: 20 nM
[2]
  IC50: 316 nM

## COc1ccc(CC(=O)NC(N/C(=N/C#N)Nc2cccnc2C)C(C)(C)C)cc1OC (configuration not stated)
[1]
  IC50: 158 nM
[2]
  IC50: 251 nM

## Cc1ccccc1N/C(=N\C#N)NC(NC(=O)Cc1ccccc1)C(C)(C)C (configuration not stated)
[1]
  IC50: 316 nM
[2]
  IC50: 31600 nM

## COc1ccc(CCC(=O)NC(N/C(=N/C#N)Nc2ccccc2C)C(C)(C)C)cc1 (configuration not stated)
[1]
  IC50: 251 nM
[2]
  IC50: 398 nM

## COc1cc(OC)cc(C(=O)NC(N=C(NC#N)Nc2ccccc2C)C(C)(C)C)c1 (configuration not stated)
[1]
  IC50: 794 nM
[2]
  IC50: 2510 nM

## COc1cc(CC(=O)NC(N/C(=N/C#N)Nc2ccccc2C)C(C)(C)C)cc(OC)c1 (configuration not stated)
[1]
  IC50: 63.1 nM
[2]
  IC50: 251 nM

## COc1ccc(CC(=O)NC(N=C(NC#N)Nc2cc(Cl)ccc2F)C(C)(C)C)cc1OC (configuration not stated)
[1]
  IC50: 20 nM
[2]
  IC50: 79.4 nM

## O=C(CC12CC3CC(CC(C3)C1)C2)Nc1ccc2[nH]ncc2c1
[1]
  IC50: 501 nM
[2]
  IC50: 158 nM

## COc1ccc(C(=O)NC(N=C(NC#N)Nc2ccccc2C)C(C)(C)C)cc1 (configuration not stated)
[1]
  IC50: 2510 nM
[2]
  IC50: 7940 nM

## CC(C)(C)C(N=C(NC#N)Nc1cccc2ncccc12)NC(=O)Cc1ccc2c(c1)OCCO2 (configuration not stated)
[1]
  IC50: 10 nM
[2]
  IC50: 10 nM

## COc1ccc(CC(=O)NC(N=C(NC#N)Nc2cc(C)ccc2C)C(C)(C)C)cc1OC (configuration not stated)
[1]
  IC50: 3.16 nM
[2]
  IC50: 63.1 nM

## COc1ccc(CC(=O)NC(N=C(NC#N)Nc2cccc(F)c2)C(C)(C)C)cc1OC (configuration not stated)
[1]
  IC50: 79.4 nM
[2]
  IC50: 3160 nM

## Cc1ccc(CC(=O)NC(NC(=NC#N)Nc2cccnc2C)C(C)(C)C)cc1F (configuration not stated)
[1]
  IC50: 200 nM
[2]
  IC50: 63.1 nM

## COc1ccc(CC(=O)NC(N=C(NC#N)NCc2ccccc2Cl)C(C)(C)C)cc1OC (configuration not stated)
[1]
  IC50: 200 nM
[2]
  IC50: 631 nM

## Cc1ccccc1N/C(=N\C#N)NC(NC(=O)Cc1ccc(Cl)cc1)C(C)(C)C (configuration not stated)
[1]
  IC50: 20 nM
[2]
  IC50: 63.1 nM

## Cc1ncccc1NC(=NC#N)NC(NC(=O)CCCCc1ccccc1)C(C)(C)C (configuration not stated)
[1]
  IC50: 50.1 nM
[2]
  IC50: 63.1 nM

## COc1ccc(CC(=O)NC(NC(=NC#N)Nc2cccnc2OC)C(C)(C)C)cc1OC (configuration not stated)
[1]
  IC50: 39.8 nM
[2]
  IC50: 100 nM

## COc1ccc(CC(=O)NC(N=C(NC#N)Nc2ccccc2F)C(C)(C)C)cc1OC (configuration not stated)
[1]
  IC50: 12.6 nM
[2]
  IC50: 200 nM

## COc1ccc(CC(=O)NC(N/C(=N/C#N)Nc2c(F)cccc2F)C(C)(C)C)cc1OC (configuration not stated)
[1]
  IC50: 31.6 nM
[2]
  IC50: 200 nM

## COc1ccc(CC(=O)NC(N/C(=N/C#N)Nc2cc(F)ccc2F)C(C)(C)C)cc1OC (configuration not stated)
[1]
  IC50: 20 nM
[2]
  IC50: 100 nM
